“And” between values parts separate entries of the source, which are not always exact repeats. Equal entries are not always repeated. One block for each compound: values may come before it. Square brackets hold non-standard residues; d marks the D form. Peptide text beside a SMILES is read from it. * marks the point of attachment. Ala(cPent) = N[C@@H](CC1CCCC1)C(=O)O; Cbz = O=C(OCc1ccccc1)*
Experiments:
APC‒Asef = biological target: T1, APC‒Asef (Homo sapiens, UniProt P25054); experiment: Fluorescence-polarization; format: binding; conditions: for inhibition at 400 µM: read-out: Inhibitory activity (inhibition rate %), at 400 μmol/L
T1 sequence (P25054 303-739): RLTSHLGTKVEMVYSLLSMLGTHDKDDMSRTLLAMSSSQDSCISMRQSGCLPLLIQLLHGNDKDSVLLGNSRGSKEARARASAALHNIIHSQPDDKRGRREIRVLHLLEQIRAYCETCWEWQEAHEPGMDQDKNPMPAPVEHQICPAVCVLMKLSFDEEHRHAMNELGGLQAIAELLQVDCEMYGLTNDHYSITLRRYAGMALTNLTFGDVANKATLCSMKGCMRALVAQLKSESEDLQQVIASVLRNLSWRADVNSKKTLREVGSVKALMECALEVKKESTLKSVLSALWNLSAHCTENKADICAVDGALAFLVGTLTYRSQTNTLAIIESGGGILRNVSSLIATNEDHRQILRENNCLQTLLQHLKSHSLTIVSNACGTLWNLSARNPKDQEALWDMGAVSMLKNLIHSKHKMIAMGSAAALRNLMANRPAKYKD

APC‒Asef interaction [1] = biological target: T2, APC‒Asef interaction (Homo sapiens, UniProt P25054); experiment: Co-IP of APC‒Asef in drug-treated HEK293T cell lysates; format: biochemical; conditions: AT46 0.2, 1 or 5 μmol/L, 2 h
T2 sequence (P25054 303-876): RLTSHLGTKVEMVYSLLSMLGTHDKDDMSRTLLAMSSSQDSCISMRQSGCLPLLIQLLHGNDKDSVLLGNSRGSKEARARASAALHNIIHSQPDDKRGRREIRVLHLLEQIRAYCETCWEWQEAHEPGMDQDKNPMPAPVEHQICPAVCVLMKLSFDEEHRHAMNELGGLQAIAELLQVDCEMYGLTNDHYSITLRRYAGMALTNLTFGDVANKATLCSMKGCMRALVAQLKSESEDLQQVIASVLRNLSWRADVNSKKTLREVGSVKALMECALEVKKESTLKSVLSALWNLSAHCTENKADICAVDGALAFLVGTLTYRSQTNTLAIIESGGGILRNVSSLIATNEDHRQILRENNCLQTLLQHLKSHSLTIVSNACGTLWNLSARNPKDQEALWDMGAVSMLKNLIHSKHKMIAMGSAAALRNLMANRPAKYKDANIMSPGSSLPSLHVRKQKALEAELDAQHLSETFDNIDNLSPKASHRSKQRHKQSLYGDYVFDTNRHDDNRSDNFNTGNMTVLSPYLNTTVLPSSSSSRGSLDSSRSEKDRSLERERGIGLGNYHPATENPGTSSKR

APC‒Asef interaction [2] = biological target: T2, APC‒Asef interaction; experiment: Co-IP of exogenous HA-APC and FLAG-Asef in treated HEK293T cells; format: cell-based; conditions: 20 μmol/L, 48 h
Method in brief: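 HEK293T cells transfected with HA-APC (303‒876) and Flag-Asef plasmids, then exposed to test compound at 20 μmol/L or DMSO for 48 h. Cells lysed in 0.3% NP-40 buffer (50 mmol/L Tris-HCl pH 7.5, 150 mmol/L NaCl, PMSF, NaF, Na₃VO₄, protease inhibitors). Lysate incubated with anti-FLAG magnetic beads 3 h at 4 °C. Bound protein eluted by boiling 10 min at 95 °C in loading buffer.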

SW480 cells [3] = experiment: Wound healing assay; format: cell-based; conditions: 20 μmol/L, 48 h
Method in brief: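 SW480 cells (1 × 10⁶) grown to confluence at 37 °C, 5% CO₂, then scratched and PBS-washed. Cells cultured in 1% FBS medium with test compound (20 μmol/L) or DMSO. Wound imaged at scratching and after 48 h. Migration expressed relative to DMSO group, mean ± SD of n = 3 independent experiments.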

SW480 cells [4] = experiment: Transwell migration assay; format: cell-based; conditions: 20 μmol/L, 72 h
Method in brief: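 SW480 cells seeded at 1.5 × 10⁵ per insert in serum-free medium, with complete medium below. Test compound (20 μmol/L) or DMSO added to both chambers for 72 h. Nonmigrated cells swabbed off; migrated cells crystal-violet stained and counted. Counts normalized to DMSO-treated mean, n = 3 independent experiments, mean ± SD.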

SW480 cells [5] = experiment: Cell cytotoxicity assay; format: cell-based; conditions: 20 μmol/L, 48 h
[6] = Pharmacokinetic study in mice; format: in vivo; conditions: male, BALB/c, mouse, plasma, ip, 1 mg/kg
Method in brief: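 Male BALB/c mice (n = 3/group) dosed once i.p. at 1 mg/kg (5 mL/kg) in DMSO:Cremophor EL:10% HP-β-CD in saline (2:8:90). Blood taken from dorsal metatarsal vein predose and at 0.083–48 h. Plasma obtained by centrifugation at 4000 × g, 5 min, 4 °C. Analysed by LC‒MS/MS on C18 column with acetonitrile/water/0.1% formic acid gradient, negative MRM mode.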

[7] = IC50 ± SD, FP competition assay, three independent experiments

SMILES: CC(C)C[C@H](NC(=O)[C@H](CO)NC(=O)[C@H](CCC(=O)O)NC(=O)c1ccncn1)C(=O)NCCc1ccccc1 [AT3]
IC50 (APC‒Asef; [7]): 323 µM | inhibition at 400 µM (APC‒Asef): 54.6 ± 2%

Inhibitory activity (inhibition rate %) (APC‒Asef; at 400 μmol/L): 13.1 ± 0.7% | inhibition at 400 µM (APC‒Asef): 13%
SMILES: CC(C)C[C@H](NC(=O)[C@H](CO)NC(=O)[C@H](CCC(=O)O)NC(=O)c1ccncn1)C(=O)NCC=Cc1ccccc1 [AT4]

SMILES: CC(C)C[C@H](NC(=O)[C@H](CC1CC1)NC(=O)[C@H](CCC(=O)O)NC(=O)c1ccncn1)C(=O)NC1CC1c1ccccc1 (stereo partly drawn) [AT7]
IC50 (APC‒Asef; [7]): 61.3 ± 7.2 µM

SMILES: CC(C)C[C@H](NC(=O)[C@H](CC1CCCCC1)NC(=O)[C@H](CCC(=O)O)NC(=O)c1ccncn1)C(=O)NC1CC1c1ccccc1 (stereo partly drawn) [AT8]
IC50 (APC‒Asef; [7]): 168 ± 9.5 µM

SMILES: CC(C)C[C@H](NC(=O)[C@H](Cc1ccccc1)NC(=O)[C@H](CCC(=O)O)NC(=O)c1ccncn1)C(=O)NC1CC1c1ccccc1 (stereo partly drawn) [AT9]
IC50 (APC‒Asef; [7]): 95.4 ± 7.5 µM

IC50 (APC‒Asef; [7]): 9.3 µM and 9.34 µM | fold increase in potency over AT6 (APC‒Asef; from FP IC50): 2 fold
SMILES: CC(C)C[C@H](NC(=O)[C@H](Cc1ccc2ccccc2c1)NC(=O)[C@H](CCC(=O)O)NC(=O)c1ccncn1)C(=O)NC1CC1c1ccccc1 (stereo partly drawn) [AT10]

IC50 (APC‒Asef; pIC50, test set, Table 3, pIC50 = ‒Log [IC50 (μmol/L) × 10^−6]): 0.708 µM
SMILES: CSc1nccc(C(=O)N[C@@H](CCC(=O)O)C(=O)N[C@@H](Cc2ccc3ccccc3c2)C(=O)N[C@@H](CC(C)C)C(=O)NC2CC2c2ccccc2)n1 (stereo partly drawn) [AT38]

SMILES: CSc1nccc(C(=O)N[C@@H](CC(=O)O)C(=O)N[C@@H](Cc2ccc3ccccc3c2)C(=O)N[C@@H](CC(C)C)C(=O)NC2CC2c2ccccc2)n1 (stereo partly drawn) [AT41]
IC50 (APC‒Asef; [7]): 19.3 ± 0.58 µM

IC50 (APC‒Asef; [7]): 33 µM and 33.1 µM
SMILES: CSc1nccc(C(=O)N[C@@H](CCC(=O)O)C(=O)N[C@@H](CC2CCCCC2)C(=O)N[C@@H](CC(C)C)C(=O)NC2CC2c2ccccc2)n1 (stereo partly drawn) [AT42]

SMILES: CSc1nccc(C(=O)N[C@@H](CCC(=O)O)C(=O)N[C@H](Cc2ccc3ccccc3c2)C(=O)N[C@@H](CC(C)C)C(=O)NC2CC2c2ccccc2)n1 (stereo partly drawn) [AT43]
IC50 (APC‒Asef; [7]): 127 ± 6.6 µM

SMILES: CSc1nccc(C(=O)N[C@@H](CCC(=O)O)C(=O)N[C@@H](Cc2ccc3ccccc3c2)C(=O)N[C@@H](CC(C)C)C(=O)N[C@@H]2C[C@H]2c2ccccc2)n1 [AT44]
IC50 (APC‒Asef; [7]): 0.48 ± 0.07 µM

SMILES: CSc1nccc(C(=O)N[C@@H](CCC(=O)O)C(=O)N[C@@H](Cc2ccc3ccccc3c2)C(=O)N[C@@H](CC(C)C)C(=O)N[C@H]2C[C@@H]2c2ccccc2)n1 [AT45]
IC50 (APC‒Asef; [7]): 8.61 ± 0.12 µM

SMILES: CSc1ncc(Br)c(C(=O)N[C@@H](CCC(=O)O)C(=O)N[C@@H](Cc2ccc3ccccc3c2)C(=O)N[C@@H](CC(C)C)C(=O)N[C@@H]2C[C@H]2c2ccccc2)n1 [AT46]
IC50 (APC‒Asef; [7]): 0.11 ± 0.003 µM | fold increase in potency over parental MAI-400 (APC‒Asef; from FP IC50): 24 fold | disruption of APC‒Asef interaction (Co-IP) (APC‒Asef interaction [1]): dose-dependently attenuated the APC‒Asef interaction in cell lysates | disruption of APC‒Asef interaction (Co-IP) (APC‒Asef interaction [2]): no disrupting effect on the APC‒Asef interaction in the cell model | migration of SW480 cells, wound healing (SW480 cells [3]): no inhibition | migration of SW480 cells, Transwell (SW480 cells [4]): no inhibition | survival ability (proliferative viability) of SW480 cells, CCK-8 (SW480 cells [5]): did not damage the survival ability of SW480 cells | AUC(0-t) [6]: 124 ± 18.4 ng·h/mL | Cmax [6]: 60.8 ± 5.65 ng/mL | MRT [6]: 1.96 ± 0.58 h | Tmax [6]: 0.83 ± 0.29 h | half-life [6]: 1.2 ± 0.5 h

SMILES: CSc1ncc(Br)c(C(=O)N[C@@H](CCC(=O)OC(C)(C)C)C(=O)N[C@@H](Cc2ccc3ccccc3c2)C(=O)N[C@@H](CC(C)C)C(=O)N[C@@H]2C[C@H]2c2ccccc2)n1 [AT47]
inhibition at 400 µM (APC‒Asef): 24.4% | disruption of APC‒Asef interaction (Co-IP) (APC‒Asef interaction [2]): notably diminished APC‒Asef PPI | migration of SW480 cells, wound healing (SW480 cells [3]): inhibited the migration of SW480 cells | migration of SW480 cells, Transwell (SW480 cells [4]): suppressed the migration of SW480 cells | survival ability (proliferative viability) of SW480 cells, CCK-8 (SW480 cells [5]): did not damage the survival ability of SW480 cells | AUC(0-t) [6]: 4800 ± 868 ng·h/mL | Cmax [6]: 1460 ± 119 ng/mL | MRT [6]: 4.97 ± 1.49 h | Tmax [6]: 1.67 ± 0.58 h | half-life [6]: 11.8 ± 5.7 h

AUC(0-t) [6]: 52.4 ± 6.07 ng·h/mL | Cmax [6]: 101 ± 25 ng/mL | MRT [6]: 0.43 ± 0.07 h | Tmax [6]: 0.25 h | half-life [6]: 0.24 ± 0.06 h
SMILES: C[C@H](NC(=O)OCc1ccccc1)C(=O)NCC(=O)N[C@@H](CCC(=O)O)C(=O)N[C@@H](C)C(=O)N[C@@H](CC1CCCC1)C(=O)N[C@@H](Cc1ccc(O)cc1)C(=O)N[C@@H](CCC(=O)O)C(N)=O [MAI-203, reference compound] (Cbz-AGEA[Ala(cPent)]YE-NH2; N-terminus and C-terminus assumed)
